inhibition, EC50 and half-life data for one compound are collected here from ChEMBL document CHEMBL2321875 (J Med Chem, 2013).

Calls of active or inactive are those of the source. No cut-off for these calls is given here.

The test system of series [1] is Danio rerio. As to the kind of experiment: In vivo inhibition of porcupine in zebrafish embryos assessed as inhibition of Wnt/beta-casein-mediated posterior axis formation at 1 to 5 uM applied in aquarium water by mCherry-based reporter gene assay. Format: functional, organism-based. The note with it: in the assay text read “beta-catenin” for “beta-casein”. The method in brief: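 Zebrafish embryos carrying an mCherry-based Wnt/β-catenin signaling reporter were exposed to increasing concentrations of compound in the aquarium water. Whole-animal fluorescence intensity was quantified, and posterior axis formation was scored.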
(In general: Reporter assays use an easily measured gene product as a stand-in for the process of interest.)

Series [2] has as its target T1, Protein-serine O-palmitoleoyltransferase porcupine (Mus musculus, UniProt Q9JJJ7).
T1 sequence (Q9JJJ7 whole entry): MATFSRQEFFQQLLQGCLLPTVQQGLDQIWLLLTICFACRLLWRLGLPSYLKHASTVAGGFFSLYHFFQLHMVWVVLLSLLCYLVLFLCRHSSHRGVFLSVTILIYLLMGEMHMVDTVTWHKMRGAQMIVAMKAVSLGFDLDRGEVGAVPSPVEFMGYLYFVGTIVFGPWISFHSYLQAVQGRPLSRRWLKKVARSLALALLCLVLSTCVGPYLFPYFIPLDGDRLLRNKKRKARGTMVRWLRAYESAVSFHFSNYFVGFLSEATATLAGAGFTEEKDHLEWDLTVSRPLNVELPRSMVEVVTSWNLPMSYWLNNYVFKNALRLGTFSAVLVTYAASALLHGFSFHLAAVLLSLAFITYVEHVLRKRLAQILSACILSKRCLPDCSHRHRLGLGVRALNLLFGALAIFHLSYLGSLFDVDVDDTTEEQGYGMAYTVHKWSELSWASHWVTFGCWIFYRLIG
The series can be described thus: Inhibition of porcupine-mediated Wnt signalling in mouse L cells after 24 hrs by SuperTopflash reporter assay. Type of series: cell-based.

For series [3], the target named is T2, Protein-serine O-palmitoleoyltransferase porcupine (Mus musculus) (UniProt Q9JJJ7).
T2 sequence (whole entry): T1 sequence (Q9JJJ7 whole entry)
The series can be described thus: Inhibition of porcupine in E11.5 mouse embryo kidney assessed as inhibition of Wnt-mediated branching morphogenesis at 10 to 50 nM measured every 24 hrs by fluorescent stereoscopic analysis relative to control. A digest of the protocol:
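Kidneys from E11.5 Hoxb7Cre;RosaTomato mouse embryos were cultured at the air/media interface in media containing 1 nM to 1 μM compound, with DMSO controls. Media was replaced and fluorescent stereoscope images were taken every 24 h. The read-out was the fold increase in ureteric bud tip number from 0 to 48 h, compared by Student t test.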

Series [4] can be described thus: Half life in ICR/CD-1 mouse liver S9 fraction at 2 uM by LC-MS/MS analysis. Format: ADME, subcellular.
The target of series [5] is T3, Protein-serine O-palmitoleoyltransferase porcupine (Homo sapiens) (UniProt Q9H237).
T3 sequence (whole entry): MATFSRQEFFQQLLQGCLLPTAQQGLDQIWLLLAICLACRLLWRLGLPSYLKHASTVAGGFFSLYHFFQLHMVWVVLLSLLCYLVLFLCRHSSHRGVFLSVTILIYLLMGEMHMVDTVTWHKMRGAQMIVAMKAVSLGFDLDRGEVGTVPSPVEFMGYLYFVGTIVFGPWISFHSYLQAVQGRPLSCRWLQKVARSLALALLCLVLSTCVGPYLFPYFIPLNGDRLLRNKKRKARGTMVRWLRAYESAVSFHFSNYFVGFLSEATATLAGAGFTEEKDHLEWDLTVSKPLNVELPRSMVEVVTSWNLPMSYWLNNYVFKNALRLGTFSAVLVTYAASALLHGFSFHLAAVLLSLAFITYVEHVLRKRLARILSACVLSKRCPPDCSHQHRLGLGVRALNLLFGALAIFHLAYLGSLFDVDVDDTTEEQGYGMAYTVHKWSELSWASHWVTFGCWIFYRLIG
The series can be described thus: Inhibition of porcupine-mediated phosphorylation of dishevelled 2 in HEK293 cells at 2.5 uM. Type of series: cell-based.

In series [6] the test system is Danio rerio. The series can be described thus: In vivo inhibition of porcupine in juveline stage of zebrafish assessed as inhibition of Wnt-mediated tail fin regeneration at 5 uM. Format: functional, organism-based.
Series [7] in a line: Half life in mouse plasma at 2 uM. Format: ADME, cell-free.
A short description of series [8]: Half life in rat plasma at 2 uM. Type of series: ADME, cell-free.

For `O=C(CSc1nc2c(c(=O)n1-c1ccccc1)SCC2)Nc1ccc(-c2ccccc2)cn1`, the inhibition entry (in the series on Danio rerio [1]; in series [3]; in series [5]; in the series on Danio rerio [6]) was “Active” throughout. Besides, the EC50 (in general, the concentration giving half of the maximal effect) in series [2] worked out at 0.5 nM. Moreover, the half-life (as a rule, the time in which the quantity being followed falls by half) at 2 µM turned out to be 26 min in series [4], 2 min in series [7] and 190 min in series [8].
